Assay results as given in ChEMBL document CHEMBL1146297, “Synthesis of 2'-paclitaxel methyl 2-glucopyranosyl succinate for specific targeted delivery to cancer cells” (Bioorg Med Chem Lett, 2007).
Values after ≈ are worked out from the molar mass of the structure shown.

Key:
[1] = system: MKN-45; test: Cytotoxicity against human MKN45 cells; type: functional, cell-based
[2] = system: NCI-H226; test: Cytotoxicity against human NCI-H226 cells; type: functional, cell-based
[3] = system: MCF7; test: Cytotoxicity against human MCF7 cells; type: functional, cell-based
Method in brief: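 Human MCF-7 breast cancer cells were tested in a panel of eight cancer lines plus RPTEC normal renal epithelial cells, with growth inhibition measured across a concentration range. IC50 is the concentration giving 50% inhibition, taken as the mean of at least three independent experiments with SD under 10%.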

[4] = Cytotoxicity against human TW01 cells; type: functional, cell-based
[5] = system: A498; test: Cytotoxicity against human A498 cells; type: functional, cell-based
[6] = system: RPTEC; test: Selectivity index, IC50 for TW01 cells to human RPTEC cells; type: functional
Method in brief: (§1)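 Selectivity index is the IC50 in the cancer line (MCF-7 or NPC-TW01) divided by the IC50 in normal RPTEC cells. Each IC50 is the mean of at least three independent experiments.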

[7] = system: RPTEC; test: Cytotoxicity against human RPTEC cells; type: cell-based
[8] = system: RPTEC; test: Selectivity index, IC50 for MCF7 cells to human RPTEC cells; type: functional; method in brief: as §1
[9] = Cytotoxicity against human Hep3B cells; type: functional, cell-based, Hep 3B2
[10] = Solubility in water; type: physicochemical
[11] = system: HCT-116; test: Cytotoxicity against human HCT116 cells; type: functional, cell-based
[12] = Cytotoxicity against human MES-SA cells; type: functional, cell-based
[13] = Half life in human serum; type: ADME, cell-free
Method in brief: (§2)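 Compound incubated in human serum at 4 µg/mL serum and 37 °C. It was then extracted with dichloromethane, and the remaining intact material was quantified by reverse-phase HPLC on a C18 column. Sampling ran up to 96 h, and stability is expressed as percent remaining.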

[14] = Stability in human serum for 4 hrs; type: ADME, cell-free; conditions: read-out: Stability; method in brief: as §2
[15] = system: MCF7; test: Cytotoxicity against human MCF7 cells at 25 ng/mL; type: functional

Compound | IC50 [1] [nM] | IC50 [2] [nM] | IC50 [3] [nM] | IC50 [4] [nM] | IC50 [5] [nM] | Ratio IC50 [6] | IC50 [7] [nM] | Ratio IC50 [8] | IC50 [9] [nM] | solubility [10] [µg/mL] | IC50 [11] [nM] | IC50 [12] [nM] | half-life [13] [h] | remaining at 4 h [14] [%] | Activity [15] [%]
CC(=O)O[C@H]1C(=O)[C@@]2(C)[C@H]([C@H](OC(=O)c3ccccc3)[C@]3(O)C[C@H](OC(=O)[C@H](O)[C@@H](NC(=O)c4ccccc4)c4ccccc4)C(C)=C1C3(C)C)[C@]1(OC(C)=O)CO[C@@H]1C[C@@H]2O [PACLITAXEL] | 0.5 | 6.8 | 0.5 | 0.3 | 61 | 0.33 | 0.9 | 0.56 | 5.4 | < 4 | 0.6 | 0.5 | – | – | –
CO[C@H]1O[C@H](CO)[C@@H](O)[C@@H](O)[C@H]1OC(=O)CCC(=O)O[C@@H](C(=O)O[C@H]1C[C@@]2(O)[C@@H](OC(=O)c3ccccc3)[C@@H]3[C@]4(OC(C)=O)CO[C@@H]4C[C@H](O)[C@@]3(C)C(=O)[C@H](OC(C)=O)C(=C1C)C2(C)C)[C@@H](NC(=O)c1ccccc1)c1ccccc1 | 14.1 | 114 | 0.7 | 7.2 | 258 | 0.0046 | 1580 | 0.0004 | 60.3 | 350 (≈ 310 µM) | 25.6 | 9.1 | 66 | 85 | –
CC(=O)O[C@H]1C(=O)[C@@]2(C)[C@H]([C@H](OC(=O)c3ccccc3)[C@]3(O)C[C@H](OC(=O)[C@H](OC(=O)CCC(=O)O)[C@@H](NC(=O)c4ccccc4)c4ccccc4)C(C)=C1C3(C)C)[C@]1(OC(C)=O)CO[C@@H]1C[C@@H]2O | – | – | – | – | – | – | – | – | – | – | – | – | – | – | 50
